Experiments:
NCI-H460 [1] = experiment: Cytotoxicity against human NCI-H460 cells assessed as cell growth inhibition measured after 72 hrs by MTT assay; format: functional, cell-based; settings: NCI-H460, 72 h
In short: (§1)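 Cells kept in RPMI 1640 with 10% FBS at 37 °C, 5% CO₂, passaged every 2–3 days; grown to confluence, seeded at 5,000–7,000 cells/well depending on line, incubated 24 h. Compounds dissolved in 1% DMSO, diluted in medium to 1, 4, 16, 32 μM (6 replicates each), 72 h exposure. MTT 3–4 h, medium aspirated, DMSO added, 15 min, OD 540 nm; IC50 relative to untreated cells.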

NCI-H1975 = experiment: Cytotoxicity against human NCI-H1975 cells assessed as cell growth inhibition measured after 72 hrs by MTT assay; format: functional, cell-based; settings: NCI-H1975, 72 h; in short: as §1
HCC827 = experiment: Cytotoxicity against human HCC827 cells assessed as cell growth inhibition measured after 72 hrs by MTT assay; format: functional, cell-based; settings: HCC827, 72 h; in short: as §1
A549 [2] = experiment: Cytotoxicity against human A549 cells assessed as cell growth inhibition measured after 72 hrs by MTT assay; format: functional, cell-based; settings: A549, 72 h; in short: as §1
A549 [3] = experiment: Antiproliferative activity against human A549/ATCC cells assessed as cell growth at 10 uM incubated for 48 hrs by sulforhodamine B assay relative to control; format: functional; settings: read-out: Activity
In short: (§2)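 NCI DTP NCI-60 one-dose screen on the NSCLC panel. Cells were seeded at densities set by doubling rate and incubated 24 h. They were then exposed to a single 10 μM dose for 48 h. Each value is a growth percentage relative to the initial cell population: positive means net growth, negative means net cell kill.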

EKVX [4] = experiment: Antiproliferative activity against human EKVX cells assessed as cell growth at 10 uM incubated for 48 hrs by sulforhodamine B assay relative to control; format: functional; settings: read-out: Activity; in short: as §2
HOP-62 [5] = experiment: Antiproliferative activity against human HOP-62 cells assessed as cell growth at 10 uM incubated for 48 hrs by sulforhodamine B assay relative to control; format: functional; settings: read-out: Activity; in short: as §2
HOP-92 [6] = experiment: Antiproliferative activity against human HOP-92 cells assessed as cell growth at 10 uM incubated for 48 hrs by sulforhodamine B assay relative to control; format: functional; settings: read-out: Activity; in short: as §2
NCI-H226 [7] = experiment: Antiproliferative activity against human NCI-H226 cells assessed as cell growth at 10 uM incubated for 48 hrs by sulforhodamine B assay relative to control; format: functional; settings: read-out: Activity; in short: as §2
NCI-H23 [8] = experiment: Antiproliferative activity against human NCI-H23 cells assessed as cell growth at 10 uM incubated for 48 hrs by sulforhodamine B assay relative to control; format: functional; settings: read-out: Activity; in short: as §2
NCI-H322M [9] = experiment: Antiproliferative activity against human NCI-H322M cells assessed as cell growth at 10 uM incubated for 48 hrs by sulforhodamine B assay relative to control; format: functional; settings: read-out: Activity; in short: as §2
NCI-H460 [10] = experiment: Antiproliferative activity against human NCI-H460 cells assessed as cell growth at 10 uM incubated for 48 hrs by sulforhodamine B assay relative to control; format: functional; settings: read-out: Activity; in short: as §2
NCI-H522 [11] = experiment: Antiproliferative activity against human NCI-H522 cells assessed as cell growth at 10 uM incubated for 48 hrs by sulforhodamine B assay relative to control; format: functional; settings: read-out: Activity; in short: as §2
A549 [12] = experiment: Growth inhibition of human A549/ATCC cells incubated for 48 hrs by sulforhodamine B assay; format: functional
In short: (§3)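 NCI DTP NCI-60 five-dose screen, same procedure as the one-dose assay: 24 h preincubation, then 48 h exposure. Five tenfold-spaced concentrations were used, from 100 μM to 10 nM or from 25 μM to 2.5 nM depending on compound. GI50, TGI and LC50 were read from growth-percentage curves relative to control cells.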

EKVX [13] = experiment: Growth inhibition of human EKVX cells incubated for 48 hrs by sulforhodamine B assay; format: functional; in short: as §3
HOP-62 [14] = experiment: Growth inhibition of human HOP-62 cells incubated for 48 hrs by sulforhodamine B assay; format: functional; in short: as §3
HOP-92 [15] = experiment: Growth inhibition of human HOP-92 cells incubated for 48 hrs by sulforhodamine B assay; format: functional; in short: as §3
NCI-H226 [16] = experiment: Growth inhibition of human NCI-H226 cells incubated for 48 hrs by sulforhodamine B assay; format: functional; in short: as §3
NCI-H23 [17] = experiment: Growth inhibition of human NCI-H23 cells incubated for 48 hrs by sulforhodamine B assay; format: functional; in short: as §3
NCI-H322M [18] = experiment: Growth inhibition of human NCI-H322M cells incubated for 48 hrs by sulforhodamine B assay; format: functional; in short: as §3
NCI-H460 [19] = experiment: Growth inhibition of human NCI-H460 cells incubated for 48 hrs by sulforhodamine B assay; format: functional; in short: as §3
NCI-H522 [20] = experiment: Growth inhibition of human NCI-H522 cells incubated for 48 hrs by sulforhodamine B assay; format: functional; in short: as §3
[21] = read-out: LC50 (the source's name)

c1ccc2cc(Cn3cc[n+](CCCCCCn4cc[n+](Cc5ccc6ccccc6c5)c4)c3)ccc2c1 showed an IC50 (NCI-H460 [1]) of 2 µM, an IC50 (NCI-H1975) of 6 µM and an IC50 (HCC827) of 12 µM. For the same compound, the IC50 (A549 [2]) was under 1 µM, the growth at 10 µM (A549 [3]) was 38.6% and the growth at 10 µM (EKVX [4]) was 37.3%. It also gave a growth at 10 µM (HOP-62 [5]) of 55.8%, a growth at 10 µM (HOP-92 [6]) of 59.9% and a growth at 10 µM (NCI-H226 [7]) of 69.6%. For the same compound, the growth at 10 µM (NCI-H23 [8]) was 30.5%, the growth at 10 µM (NCI-H322M [9]) was 76.2% and the growth at 10 µM (NCI-H460 [10]) was 24.6%. It also gave a growth at 10 µM (NCI-H522 [11]) of 33.1%.

In the case of c1ccc2cc(Cn3cc[n+](Cc4ccc5ccccc5c4)c3)ccc2c1, the IC50 (NCI-H460 [1]) is reported as 4 µM, the IC50 (NCI-H1975) is reported as 6 µM and the IC50 (HCC827) is reported as 9 µM.

c1ccc2cc(Cn3cc[n+](CCCCCCCCCCCCn4cc[n+](Cc5ccc6ccccc6c5)c4)c3)ccc2c1 showed an IC50 (NCI-H460 [1]) of under 1 µM, an IC50 (NCI-H1975) of under 1 µM and an IC50 (HCC827) of 4 µM. It also gave an IC50 (A549 [2]) of under 1 µM, a growth at 10 µM (A549 [3]) of -74.2% and a growth at 10 µM (EKVX [4]) of -62.6%. It also gave a growth at 10 µM (HOP-62 [5]) of -58%, a growth at 10 µM (HOP-92 [6]) of -68.2% and a growth at 10 µM (NCI-H226 [7]) of -42.1%. The growth at 10 µM (NCI-H23 [8]) was -80.3%, the growth at 10 µM (NCI-H322M [9]) was -18.4% and the GI50 (A549 [12]) was 0.744 µM. The CC50 (A549 [12]; [21]) was 14.2 µM, the GI50 (EKVX [13]) was 0.893 µM and the LC50 (EKVX [13]) was 20.8 µM. The GI50 (HOP-62 [14]) was 0.815 µM, the LC50 (concentration giving 50% net cell kill) (HOP-62 [14]) was 12.2 µM and the GI50 (HOP-92 [15]) was 0.5 µM. The LC50 (concentration giving 50% net cell kill) (HOP-92 [15]) was 7.29 µM, the GI50 (NCI-H226 [16]) was 0.984 µM and the LC50 (NCI-H226 [16]) was over 25 µM. For the same compound, the TGI (NCI-H226 [16]) was 5.52 µM, the GI50 (NCI-H23 [17]) was 0.722 µM and the LC50 (NCI-H23 [17]) was 11.2 µM. It also gave a GI50 (NCI-H322M [18]) of 0.859 µM, an LC50 (concentration giving 50% net cell kill) (NCI-H322M [18]) of 10.4 µM and a TGI (NCI-H322M [18]) of 3.9 µM. For the same compound, the GI50 (NCI-H460 [19]) was 0.814 µM, the LC50 (concentration giving 50% net cell kill) (NCI-H460 [19]) was 14.6 µM and the TGI (NCI-H460 [19]) was 2.96 µM. For the same compound, the GI50 (NCI-H522 [20]) was 0.47 µM and the CC50 (NCI-H522 [20]; [21]) was 9.89 µM.

Work on c1ccc2cc(Cn3cc[n+](CCCCCn4cc[n+](Cc5ccc6ccccc6c5)c4)c3)ccc2c1 yielded an IC50 (NCI-H460 [1]) of 2 µM, an IC50 (NCI-H1975) of 12 µM and an IC50 (HCC827) of over 30 µM. It also gave an IC50 (A549 [2]) of 4 µM, a growth at 10 µM (A549 [3]) of 41.7% and a growth at 10 µM (EKVX [4]) of 47.1%. It also gave a growth at 10 µM (HOP-62 [5]) of 57%, a growth at 10 µM (HOP-92 [6]) of 66% and a growth at 10 µM (NCI-H226 [7]) of 72.6%. It also gave a growth at 10 µM (NCI-H23 [8]) of 45.3%, a growth at 10 µM (NCI-H322M [9]) of 86.2% and a growth at 10 µM (NCI-H460 [10]) of 30.5%. For the same compound, the growth at 10 µM (NCI-H522 [11]) was 35.7%.

c1ccc2cc(Cn3cc[n+](CCCCCCCn4cc[n+](Cc5ccc6ccccc6c5)c4)c3)ccc2c1 showed an IC50 (NCI-H460 [1]) of 3 µM, an IC50 (NCI-H1975) of 3 µM and an IC50 (HCC827) of 10 µM. For the same compound, the IC50 (A549 [2]) was 2 µM, the growth at 10 µM (A549 [3]) was 26.7% and the growth at 10 µM (EKVX [4]) was 27.9%. It also gave a growth at 10 µM (HOP-62 [5]) of 32.6%, a growth at 10 µM (NCI-H226 [7]) of 59.5% and a growth at 10 µM (NCI-H23 [8]) of 14.4%. For the same compound, the growth at 10 µM (NCI-H322M [9]) was 58.6%, the growth at 10 µM (NCI-H460 [10]) was 14.6% and the growth at 10 µM (NCI-H522 [11]) was 5.87%.
